OX1R antag-1: antagonists of human orexin 1 receptor | CHO/OX1R cells, Fluo-8 calcium fluorescence, orexin A | actives 0.43% (n = 330,000) | inhibition, % at 5 µM | O43613;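 active = inhibition above its plate's threshold, mean inhibition of all tested compounds on the plate plus 3 SD, cut at about 37% in these data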;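 also: 0% = orexin A challenge wells and 100% = SB-334867-A antagonist wells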
Target sequence (O43613 whole entry, looked up): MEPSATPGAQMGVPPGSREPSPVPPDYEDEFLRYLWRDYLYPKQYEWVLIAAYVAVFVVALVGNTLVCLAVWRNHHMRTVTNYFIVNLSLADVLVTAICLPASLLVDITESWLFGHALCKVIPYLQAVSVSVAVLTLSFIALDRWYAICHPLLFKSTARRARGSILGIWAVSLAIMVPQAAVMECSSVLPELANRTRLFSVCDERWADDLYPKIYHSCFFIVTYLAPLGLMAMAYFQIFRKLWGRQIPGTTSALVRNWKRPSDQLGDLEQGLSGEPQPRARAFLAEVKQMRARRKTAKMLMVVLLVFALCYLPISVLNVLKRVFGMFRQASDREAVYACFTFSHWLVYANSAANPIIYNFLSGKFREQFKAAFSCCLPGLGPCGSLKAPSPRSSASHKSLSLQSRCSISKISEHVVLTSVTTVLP
TAAR1 antag: antagonists of human TAAR1; actives 1.5% (n = 360,000); Q96RJ0; inhibition, % at 3 µM; CHO RD-HGA16 TAAR1, Fluo-8 calcium fluorescence, antagonist;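 active = inhibition above a per-plate cutoff, the mean inhibition of test compounds on that plate plus 3 SD, cut at about 49% in these data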;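 also: 0% = DMSO plus EC80 beta-PEA response and 100% = DMSO alone without agonist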
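Test system – hTAAR1-expressing CHO RD-HGA16 cells, Gα16-coupled · Also added – β-PEA at EC80 concentration, post-compound challenge · Compound – 3 µM, single point · Incubation – dye loading 75 min at 37 °C, then 30 min room temperature · Measured by – Fluo-8 intracellular calcium dye fluorescence, real-time kinetic reads · Benchmarks – vehicle and agonist controls · Replicates – singlicate, one well per test compound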
OX1R antag-2: antagonists of human orexin 1 receptor (OX1R) | OX1R-expressing cells, FRET antagonist read-out | O43613 | actives 1.8% (n = 330,000) | inhibition, % at 6.6 µM | AID 485270; in the data active = inhibition mostly above about 38%, no sharp cut-off; inactive = mostly below about 40%;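 also: 0% = agonist challenge alone and 100% = reference antagonist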
CHO parental Ca: counter-screen: ATP calcium response change in parental CHO cells; inhibition, % at 5.6 µM; AID 463079; actives 0.63% (n = 330,000); parental CHO-K1, ATP-induced calcium, Fluo-8 fluorescence;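 active = inhibition above that plate's mean sample inhibition plus 3 SD, cut at about 26% in these data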;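 also: 0% = ATP-challenged DMSO wells and 100% = DMSO wells without ATP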
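Measured by: calcium-sensitive Fluo-8 fluorescence / Test system: CHO parental line / Controls: ATP-challenged DMSO wells low, unchallenged DMSO wells high / Measure: % inhibition / Compound: single nominal dose of 5.6 µM per compound / Replicates: single well per compound, no replicates / Reagent: ATP as calcium-mobilizing challenge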
TAAR1 ag: agonists of human TAAR1; Q96RJ0; CHO RD-HGA16 TAAR1, Fluo-8 calcium fluorescence; vehicle wells 0%, saturating PEA agonist 100%; activation, % at 3 µM; actives 0.99% (n = 360,000); AID 624467;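 active = activation above the mean activation of all test compounds in the run plus 3 SD, cut at about 38% in these data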
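Test system: RD-HGA16 (CHO) cells co-expressing Gα16 and hTAAR1; dosing: one-point dosing at 3 µM (nominal); timing: 17-24 h seeding, 75 min 37 °C dye, 30 min RT; signal: kinetic Fluo-8 calcium fluorescence; read-out basis: % activation relative to PEA EC100 response; controls: DMSO and PEA EC100; replicates: n 1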
Starred values were filed as active, the others as inactive; nt = no result given. A selection: hits, their analogues and other compounds. The true share with any hit is near 3.9%.

SMILES	OX1R antag-1	TAAR1 antag	OX1R antag-2	CHO parental Ca	TAAR1 ag
O=C(NCc1ccccc1)C1=C[C@@H](c2ccccc2)C[C@@H](OCc2ccc(CO)cc2)O1	-14.1	21.8	19.3	-14.1	2.8
Cc1nn(Cc2ccccc2)c(Cl)c1/C=C/C(=O)OC(C(=O)NC(N)=O)C(C)C (stereo not given)	-18.1	-7.1	4.9	-7.9	4.0
C[C@@H]1CN([C@H](C)CO)S(=O)(=O)c2ccc(C#CCN(C)C)cc2O[C@@H]1CN(C)Cc1ccccc1F	nt	-18.2	nt	nt	5.3
O=C(Nc1cccc(Cl)c1)N1CCc2ccccc2C1	-16.6	14.2	12.9	-8.5	30.9
Nc1c(Cl)ncnc1N/N=C/c1cccc(O)c1	-15.3	-0.4	72.0*	-10.4	12.1
COc1ccc(-c2csc(NC(=O)c3c(C)noc3C)n2)cc1OC	nt	33.0	nt	nt	10.0
CC(=O)c1ccc(S(=O)(=O)NCCOc2ccccc2)cc1	nt	-17.2	nt	nt	1.3
COc1ccccc1CC(=O)O/N=C(\N)Cc1cccc2ccccc12	-33.0	40.6	1.3	-7.4	75.2*
COc1ccc(OC)c(S(=O)(=O)N2CCC(C(=O)Nc3cccc(C(F)(F)F)c3)CC2)c1	12.9	52.7*	36.8	0.1	15.8
CC(=O)N1CCN(c2ccc([N+](=O)[O-])c(NCC3CCCO3)c2)CC1 (stereo not given)	-9.4	-0.2	78.5*	-13.5	5.7
CCN(C(=S)Nc1ccc(Oc2ccccc2)cc1)c1ccccc1	-11.1	22.9	1.0	5.1	4.8
CCn1cc([N+](=O)[O-])c(C(=O)N2N=C(c3ccc(Cl)c(Cl)c3)CC2c2ccccc2O)n1 (stereo not given)	73.5*	23.1	17.7	44.3*	10.2
O=C(/C=C/c1ccc(OCCCF)cc1)Nc1ccnc(-c2cccnc2)n1	-14.9	54.9*	27.6	-5.0	19.1
COc1cc(CN2CCc3ccc(NC(=O)CCc4ccccc4OC)cc3C2)ccc1O	-27.4	-19.0	14.7	-33.3	4.2
OC1=C(O)c2nc3cc(F)ccc3nc21	-0.9	-18.9	20.1	1.1	10.3
CSc1ccc(CN2CCC2(C)C(=O)Nc2cccc(NS(C)(=O)=O)c2)cc1 (stereo not given)	nt	5.4	nt	nt	3.9
COc1ccccc1OCCNC(=O)CN(c1cccc(C)c1)S(=O)(=O)c1ccccc1	17.0	49.3*	71.9*	-24.6	5.3
Nc1nnc(Sc2ncccc2[N+](=O)[O-])s1	-13.9	-28.5	38.6*	-9.6	6.7
COc1ccccc1-c1cc(NC=O)c2ncc(-c3cccc(C(=O)N(C)C)c3)n2c1	nt	22.9	nt	nt	12.8
N#CC(C#N)=C(Nc1ccc(F)cc1)SCc1cccc(Br)c1	35.8	30.0	56.2	70.2*	6.5
Cc1ccc(NC(=O)c2nc[nH]c2C(=O)NCCCCCCNC(=O)c2[nH]cnc2C(=O)Nc2ccc(C)cc2)cc1	-7.5	-6.8	1.6	-5.0	2.8
Cc1cccc(C)c1NC(=O)C1(C)CN(S(C)(=O)=O)CC(=O)N1Cc1ccco1 (stereo not given)	nt	-14.1	nt	nt	3.8
CC(=O)c1c(C)[nH]c(C(=O)COC(=O)CNS(=O)(=O)c2ccccc2)c1C	-8.3	-0.1	2.6	-3.6	6.8
COc1ccccc1N1CCN(S(=O)(=O)CCNC(=O)C23CC4CC(CC(C4)C2)C3)CC1	-18.9	57.9*	15.5	-14.5	16.3
COc1c(Cl)cc(Cl)cc1C(=O)Nc1ccc(NC(=O)c2cccs2)cc1	-1.2	69.5*	19.5	-14.7	15.6
SMILES	OX1R antag-1	TAAR1 antag	OX1R antag-2	CHO parental Ca	TAAR1 ag
COc1ccccc1NC(=O)Cc1csc(NC(=S)Nc2ccccc2)n1	4.5	37.2	16.4	-0.7	23.6
CSCCC(C(=O)NC(C)(C)C)n1c(-c2ccc(C)cc2)nc2ccccc21 (stereo not given)	nt	-20.6	nt	nt	-2.9
COc1ccc(C(=O)C[C@@H]2OC[C@H](C(C)C)N2S(=O)(=O)c2ccc(C)cc2)cc1OC	nt	-13.5	nt	nt	0.4
O=C(O)c1cccc(N2C(=O)c3ccc4c5c(ccc(c35)C2=O)C(=O)N(c2cccc(C(=O)O)c2)C4=O)c1	-7.5	-4.5	74.1*	13.6	-1.1
CCOC(=O)N1CCN(CC(O)COc2ccc(OC)cc2C(C)(C)C)CC1 (stereo not given)	-38.9	3.2	21.7	-15.3	6.2
Cc1ccc(C)c(S(=O)(=O)N2CCCOC2CNC(=O)C(=O)NCCc2ccccc2)c1 (stereo not given)	-1.2	-0.6	54.0*	-14.8	22.5
CCOC(=O)NC(NCC(O)c1ccccc1)(C(F)(F)F)C(F)(F)F (stereo not given)	-6.6	55.7*	10.0	2.2	67.4*
CC(C)C[C@@H](COCc1cccc(Cl)c1)N1CCN(C(=O)c2ccc(C(F)(F)F)cc2)CCC1=O	nt	7.2	nt	nt	1.7
CC(=O)N1CCN(c2ccc(N3CCN(C(C)=O)[C@@H](C)C3)c(C)c2)[C@@H](C)C1	nt	4.0	nt	nt	0.2
Oc1ccccc1-c1cc(-c2cccc(F)c2)n[nH]1	-4.4	-1.2	41.1*	10.7	12.0
Fc1ccc2[nH]c3c(NCc4ccccc4)ncnc3c2c1	2.6	15.7	59.1*	70.0*	12.9
COc1ccc([C@H]2C[C@@H](O)[C@H](n3cc(COC(=O)c4ccccc4)nn3)CN2C(=O)c2cccs2)cc1	nt	16.0	nt	nt	1.8
COC(=O)[C@]12CCCCC=C1N(Cc1ccc3c(c1)OCO3)C(=O)[C@H](CC(=O)NCC13CC4CC(CC(C4)C1)C3)C2	nt	11.9	nt	nt	4.3
CCc1nc2ccc(C(=O)N(CC)CCN(C)C)cn2c1N(CC)C(=O)NCCc1ccccc1	nt	-39.2	nt	nt	4.5
CC1=NNC(=O)/C1=C\c1cn(-c2ccccc2)nc1-c1ccccc1	96.4*	60.8*	19.2	92.5*	30.8
Cc1ccc(-c2csc3ncnc(N4CCN(C(=O)c5ccccc5)CC4)c23)cc1	-22.0	50.1*	26.3	-35.8	11.9
Cc1cc(F)ccc1S(=O)(=O)N1CCCOC1CNC(=O)C(=O)NCCc1ccccc1 (stereo not given)	-7.8	-1.8	50.6	-26.8	13.0
COc1ccc(C(=O)NC(C(=O)OCC(=O)Nc2sccc2C(N)=O)C(C)C)cc1 (stereo not given)	-9.7	34.5	7.8	-16.6	9.5
Cc1cc(C(=O)N[C@H](c2ccccc2)[C@@]2(C)C[C@@H]2[C@@H](C)C(=O)Nc2ccc3ccccc3c2)no1	5.0	52.8*	49.7	-11.0	20.8
O=[N+]([O-])c1ccc(O)c(-c2cc(C(F)(F)F)nc(-c3ccccc3)n2)c1	20.7	13.8	-25.7	73.7*	11.2
COc1ccccc1NC(=S)NCCc1ccccc1	-11.6	-0.4	14.2	-17.4	40.2*
CCC(=O)c1ccc(OCC(=O)OCC(=O)N(CCC#N)c2ccc3c(c2)OCCO3)cc1	26.1	21.7	2.2	44.3*	7.8

Screens deposited in PubChem BioAssay by The Scripps Research Institute Molecular Screening Center.
